Source: PubChem BioAssay
IDE cell inh: cellular human IDE inhibition; HEK cells, FAbetaB cleavage, fluorescence polarization; P14735; inhibition, % at 5.59 µM; AID 434962; 0.41% of 320,000 active;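 active = percent inhibition above the average of all tested compounds plus 3 SD, set per screening campaign, cut at about 16% in these data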;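 also: IDE supplied by intact live HEK cells; FP after avidin binding of uncleaved biotin substrate so inhibition keeps polarization high; 0% = DMSO wells and 100% = 60 µM reference IDE inhibitor Ii1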
IDE act: IDE (human) activation, cell-based. P14735. HEK cells, FAbeta-B cleavage, fluorescence polarization; 0% vehicle, 100% cell-free pure enzyme wells. activation, % at 5.96 µM. 0.073% of 340,000 active;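 active = activation above the mean of all tested compounds plus 3 SD, set per screening campaign, cut at about 17% in these data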
PHOSPHO1 inh: inhibitors of human PHOSPHO1 phosphatase; Q8TCT1; recombinant PHOSPHO1, absorbance phosphatase assay; inhibition, % at 13.3 µM; 1.1% of 290,000 active; in the data active = inhibition above about 60%
UBC13 inh: inhibitors of human UBC13 polyubiquitin chain formation | TR-FRET | inhibition, % at 20 µM | 0.47% of 330,000 active; in the data active = inhibition above about 45%, passing the limit was not always enough
Target sequence (P61088 whole entry, looked up): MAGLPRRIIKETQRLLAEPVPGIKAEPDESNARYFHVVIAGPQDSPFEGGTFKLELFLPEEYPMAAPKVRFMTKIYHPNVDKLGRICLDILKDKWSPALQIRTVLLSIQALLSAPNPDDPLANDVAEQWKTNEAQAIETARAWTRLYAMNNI
procasp3 activ: procaspase-3 (human) activation; P42574; recombinant procaspase-3 D3A, Ac-DEVD-pNA absorbance 405 nm; activation, % at 8.5 µM; 0.11% of 330,000 active;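 active = activation above the mean of all tested compounds plus 3 SD, cut at about 21% in these data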;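 also: 0% = DMSO alone and 100% = DMSO wells spiked with extra 5 µM PC-3 D3A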
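Assay system – Procaspase-3 D3A mutant · Benchmarks – DMSO low control, extra-enzyme high control · Technique – 405 nm absorbance of p-nitroaniline, reads at 0 and 120 min · Doses – 8.5 µM nominal · Measure – % activation between DMSO and enzyme-spiked controls · Also added – Ac-DEVD-pNA chromogenic peptide substrate · Schedule – 1 h compound preincubation, 2 h substrate hydrolysis at 25 °C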
proCasp7 act: counter-screen: procaspase-7 (human) activation. P55210. recombinant procaspase-7, Ac-DEVD-pNA absorbance 405 nm; D23A/D198A/D206A triple mutant, cannot self-cleave; scale: DMSO 0, 5 µM enzyme 100. activation, % at 8.5 µM. 0.093% of 330,000 active;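 active = percent activation above the screen-wide mean plus 3 SD, cut at about 25% in these data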
Target sequence (P55210 whole entry D23A/D198A/D206A): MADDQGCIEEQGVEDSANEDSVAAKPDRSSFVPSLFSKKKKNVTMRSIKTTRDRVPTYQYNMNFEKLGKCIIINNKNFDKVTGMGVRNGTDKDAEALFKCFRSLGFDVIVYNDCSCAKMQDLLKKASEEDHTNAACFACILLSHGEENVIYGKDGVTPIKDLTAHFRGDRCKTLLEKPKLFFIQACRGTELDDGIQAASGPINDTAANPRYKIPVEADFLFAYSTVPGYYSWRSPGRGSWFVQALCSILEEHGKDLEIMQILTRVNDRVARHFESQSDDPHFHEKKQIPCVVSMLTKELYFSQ
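System: Uncleavable procaspase-7 mutant enzyme; Amount: 2 µM procaspase-7 mutant as dispensed; Schedule: 1 h compound preincubation, 2 h substrate cleavage, 25 °C; Measured by: 405 nm absorbance of p-nitroaniline; Evaluation: percent activation from buffer-corrected 0–120 min absorbance change; Control set: low DMSO alone, high DMSO plus 5 µM PC-7.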
IDE inh confirm: cellular human IDE inhibition, confirmation. shares compounds with IDE cell inh. HEK cells, FAbetaB cleavage, fluorescence polarization. inhibition, % at 5.59 µM. 51% of 1,200 active;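 active = mean inhibition across triplicate wells above the cutoff set by the earlier primary insulin-degrading enzyme screen, cut at about 16% in these data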;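 also: 0% = DMSO wells and 100% = 60 µM reference IDE inhibitor Ii1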
HEK293 tox: kills HEK cells in IDE inhibitor counter-screen; 28% of 1,200 active; HEK293 cytotoxicity, ATP luminescence; inhibition, % at 5.59 µM; shares compounds with IDE cell inh; in the data active = inhibition above about 22%;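 also: 0% = vehicle wells and 100% = reference cytotoxic drug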
Numbers without * were called inactive. Shown are actives, neighbours in structure and some others; about 1.9% of the full set was active somewhere.

What do the screens show for `O=C(NC(=S)NCc1ccccc1)c1cccs1`?
IDE cell inh: 1; IDE act: 2; PHOSPHO1 inh: 17; UBC13 inh: 2; procasp3 activ: 0; proCasp7 act: -6

How did C[C@H](CO)N1C[C@H](C)[C@@H](CN(C)S(C)(=O)=O)Oc2ccc(NC(=O)Nc3ccc4c(c3)OCO4)cc2C1=O do in these assays?
IDE cell inh: 12; IDE act: -3; UBC13 inh: 3; procasp3 activ: -6; proCasp7 act: -10

Results for CC(C)CCNC(=O)c1cc2c(=O)n3ccccc3nc2s1 ?
IDE cell inh: -2; IDE act: 5; PHOSPHO1 inh: 47; UBC13 inh: 22; procasp3 activ: -4; proCasp7 act: 3

How did O=C(OCCN1C(=O)c2cccc3c(N4CCOCC4)ccc(c23)C1=O)c1ccccc1Cl do in these assays?
IDE cell inh: 113*; IDE act: -101; PHOSPHO1 inh: 3; procasp3 activ: -26; proCasp7 act: -25; IDE inh confirm: 96*; HEK293 tox: 50*

How did N#C/C(=C\c1ccc(O)cc1)c1nc2ccccc2o1 do in these assays?
IDE cell inh: 43*; IDE act: -124; PHOSPHO1 inh: 16; UBC13 inh: -137; procasp3 activ: -7; proCasp7 act: -20; IDE inh confirm: 119*; HEK293 tox: 14

Results for CCOC(=O)Cc1csc(-n2sc3ccccc3c2=O)n1 ?
IDE cell inh: 17*; IDE act: -25; PHOSPHO1 inh: 96*; UBC13 inh: inconclusive; procasp3 activ: -25; proCasp7 act: -38; IDE inh confirm: 13; HEK293 tox: 28*

What do the screens show for `CC1CN(C(=O)COC(=O)Cc2ccc(Cl)cc2)CC(C)O1` (stereo unspecified)?
IDE cell inh: -1; IDE act: -1; UBC13 inh: -17; procasp3 activ: 3; proCasp7 act: 0

Results for CCCc1cc(C(=O)Nc2ccc(C(=O)c3ccc(F)cc3)cc2)n(C)n1 ?
IDE cell inh: 4; IDE act: -5; PHOSPHO1 inh: 29; UBC13 inh: 8; procasp3 activ: 3; proCasp7 act: -1

How did CC(C)c1ccccc1-n1c(SCc2cc(=O)oc3ccc4ccccc4c23)nnc1-c1cccnc1 do in these assays?
IDE cell inh: 24*; IDE act: -59; PHOSPHO1 inh: -32; UBC13 inh: -3; procasp3 activ: -3; proCasp7 act: -10; IDE inh confirm: 13; HEK293 tox: 21

How did Cc1ccc(NC(=O)COC(=O)c2ccccc2-c2nc3ccccc3s2)c(C)c1 do in these assays?
IDE cell inh: -1; IDE act: 3; PHOSPHO1 inh: -11; UBC13 inh: -16; procasp3 activ: -1; proCasp7 act: 2

What do the screens show for `Cc1cc(C)c2oc(C(=O)Nc3ccc(S(=O)(=O)Nc4nccs4)cc3)cc(=O)c2c1`?
IDE cell inh: 22*; IDE act: -18; PHOSPHO1 inh: 20; UBC13 inh: 2; procasp3 activ: 4; proCasp7 act: 7; IDE inh confirm: 14; HEK293 tox: 4

What do the screens show for `COC(=O)c1c(NS(=O)(=O)c2cccs2)sc2c1CCCC2`?
IDE cell inh: 18*; IDE act: 3; PHOSPHO1 inh: 35; UBC13 inh: 1; procasp3 activ: 0; proCasp7 act: 4; IDE inh confirm: 6; HEK293 tox: 10

Results for O=C(Nc1ccccc1)N1CCN(c2nc3ccccc3s2)CC1 ?
IDE cell inh: 18*; IDE act: -19; PHOSPHO1 inh: 17; UBC13 inh: 7; procasp3 activ: 9; proCasp7 act: 21; IDE inh confirm: 4; HEK293 tox: 30*

Results for O=Cc1ccc(N2CCCC2)o1 ?
IDE cell inh: -5; IDE act: 5; PHOSPHO1 inh: -29; UBC13 inh: 0; procasp3 activ: 2; proCasp7 act: 6
